The values that follow come from ChEMBL document CHEMBL1135528, “Monocyclic human tachykinin NK-2 receptor antagonists as evolution of a potent bicyclic antagonist: QSAR and site-directed mutagenesis studies” (J Med Chem, 2002).

The test system of experiment [1] is Substance-K receptor (Homo sapiens), P21452 [Q166A]. Nature of the experiment: Binding affinity against Q166A human neurokinin-2 receptor (hNK-2R) using [3H]nepadutant as a radioligand. The essentials: (§1)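 Membranes from cells stably transfected with wild-type or mutant hNK-2R, incubated with [3H]nepadutant for 60 min at 20 °C in 50 mM Tris-HCl pH 7.4 containing peptidase inhibitors, 150 mM NaCl, 5 mM MnCl2 and 1 g/L BSA. Competitors ranged 0.3 pM–10 μM. Nonspecific binding was defined with 1 mM unlabeled ligand. Bound label was collected by filtration and counted. Means from ≥3 duplicate experiments.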
Sequence of Substance-K receptor (Homo sapiens), P21452 [Q166A] (P21452 whole entry Q166A): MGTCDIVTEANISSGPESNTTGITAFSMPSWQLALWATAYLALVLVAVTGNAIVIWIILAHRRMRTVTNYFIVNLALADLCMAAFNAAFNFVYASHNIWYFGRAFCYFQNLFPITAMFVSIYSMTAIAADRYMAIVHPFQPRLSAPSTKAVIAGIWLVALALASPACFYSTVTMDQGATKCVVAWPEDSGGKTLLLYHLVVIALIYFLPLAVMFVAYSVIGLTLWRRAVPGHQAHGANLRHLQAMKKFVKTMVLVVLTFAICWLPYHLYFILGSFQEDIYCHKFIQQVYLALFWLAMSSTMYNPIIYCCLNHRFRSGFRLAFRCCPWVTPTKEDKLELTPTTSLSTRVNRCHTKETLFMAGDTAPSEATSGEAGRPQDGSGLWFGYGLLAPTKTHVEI

The subject of experiment [2] is T1, Substance-K receptor (Homo sapiens), P21452 [W263A].
T1 sequence (whole entry): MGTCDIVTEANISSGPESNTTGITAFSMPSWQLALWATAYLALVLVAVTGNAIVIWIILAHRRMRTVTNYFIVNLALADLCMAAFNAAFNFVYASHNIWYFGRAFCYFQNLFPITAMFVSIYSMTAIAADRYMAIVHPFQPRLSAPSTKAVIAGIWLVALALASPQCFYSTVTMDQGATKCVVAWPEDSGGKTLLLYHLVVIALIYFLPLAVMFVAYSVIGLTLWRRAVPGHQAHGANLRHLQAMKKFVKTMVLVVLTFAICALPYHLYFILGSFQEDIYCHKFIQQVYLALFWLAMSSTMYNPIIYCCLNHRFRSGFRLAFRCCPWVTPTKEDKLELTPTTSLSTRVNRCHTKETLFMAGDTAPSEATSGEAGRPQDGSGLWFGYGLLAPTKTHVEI
In words: Binding affinity against W263A human neurokinin-2 receptor (hNK-2R) using [3H]nepadutant as a radioligand; UB is Undetectable Binding. In outline: as §1

Experiment [3] has as its system Substance-K receptor (Homo sapiens), P21452 [Y269A]. Nature of the experiment: Binding affinity against Y269A human neurokinin-2 receptor (hNK-2R) using [3H]nepadutant as a radioligand. In outline: as §1
Experiment [4] deals with Substance-K receptor (Homo sapiens), P21452 [T171A]. In words: Binding affinity against T171A human neurokinin-2 receptor (hNK-2R) using [3H]nepadutant as a radioligand; UB is undetectable binding. The essentials: as §1
Sequence of Substance-K receptor (Homo sapiens), P21452 [T171A] (P21452 whole entry T171A): as the sequence (P21452 whole entry Q166A) above, with A166Q, T171A counted along it
The target of experiment [5] is T2, Substance-K receptor (Homo sapiens) (UniProt P21452).
T2 sequence (whole entry): T1 sequence (whole entry) with A263W
In words: Binding affinity against wild-type human Wild-type tachykinin receptor 2 (hNK-2R) using [3H]-SR-48,968 as a radioligand. In outline:
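Radioligand [3H]SR48968 was incubated for 30 min at 20 °C with membranes from stably transfected wild-type or mutant hNK-2R cells, in Tris-HCl 50 mM pH 7.4 buffer with protease inhibitors, NaCl, MnCl2 and BSA. Test ligands ranged 0.3 pM–10 μM, with nonspecific binding in 1 mM unlabeled ligand. Filtration through PEI-soaked filters was followed by scintillation counting. pKi was derived by curve fitting, duplicate determinations.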

In experiment [6] the test system is Substance-K receptor (Homo sapiens), P21452 [I202F]. Nature of the experiment: Binding affinity against I202F human neurokinin-2 receptor (hNK-2R) using [3H]nepadutant as a radioligand. The essentials:
as §1

Experiment [7] has as its system Substance-K receptor (Homo sapiens), P21452 [N110A]. Nature of the experiment: Binding affinity against N110A human neurokinin-2 receptor (hNK-2R) using [3H]nepadutant as a radioligand; UB is Undetectable Binding. The essentials:
as §1

In experiment [8] the target is T2, Substance-K receptor (Homo sapiens). In words: Binding affinity against wild type human Wild-type tachykinin receptor 2 (hNK-2R) using [3H]nepadutant as a radioligand. The essentials: as §1
Experiment [9] has as its system Substance-K receptor (Homo sapiens), P21452 [F293A]. Nature of the experiment: Binding affinity against F293A human neurokinin-2 receptor (hNK-2R) using [3H]nepadutant as a radioligand. The essentials:
as §1

For experiment [10], the system named is Substance-K receptor (Homo sapiens), P21452 [F112A]. Nature of the experiment: Binding affinity against F112A human neurokinin-2 receptor (hNK-2R) using [3H]nepadutant as a radioligand. The essentials: as §1
Sequence of Substance-K receptor (Homo sapiens), P21452 [F112A] (P21452 whole entry F112A): as the sequence (P21452 whole entry Q166A) above, with F112A, A166Q counted along it
Experiment [11] concerns the target T2, Substance-K receptor (Homo sapiens). Nature of the experiment: Binding affinity against wild-type human Wild-type tachykinin receptor 2 (hNK-2R) using [125I]-NKA as a radioligand.
The test system of experiment [12] is T3, Substance-K receptor (Homo sapiens), P21452 [Y266F].
T3 sequence (whole entry): T1 sequence (whole entry) with A263W, Y266F

The subject of experiment [13] is Substance-K receptor (Homo sapiens), P21452 [Y289F]. In words: Binding affinity against Y289F human neurokinin-2 receptor (hNK-2R) using [3H]nepadutant as a radioligand. In outline: as §1

Substitutions are numbered along the chain they refer to. Active and inactive are the calls of the source. The rule behind the calls is not given here. Where a SMILES comes first, the peptide text is derived from it. Bridges are numbered along the chain shown (N, C = ends). [ ]: non-standard residue; d: D form. The star is where a group is joined. NH(β-GlcNAc) = CC(=O)N[C@@H]1[C@@H](O)[C@H](O)[C@@H](CO)O[C@H]1N*; Dap = NC[C@H](N)C(=O)O

Sequence of Substance-K receptor (Homo sapiens), P21452 [I202F] (P21452 whole entry I202F): as the sequence (P21452 whole entry Q166A) above, with A166Q, I202F counted along it
Sequence of Substance-K receptor (Homo sapiens), P21452 [Y289F] (P21452 whole entry Y289F): as the sequence (P21452 whole entry Q166A) above, with A166Q, Y289F counted along it
Sequence of Substance-K receptor (Homo sapiens), P21452 [Y269A] (P21452 whole entry Y269A): as the sequence (P21452 whole entry Q166A) above, with A166Q, Y269A counted along it
Sequence of Substance-K receptor (Homo sapiens), P21452 [F293A] (P21452 whole entry F293A): as the sequence (P21452 whole entry Q166A) above, with A166Q, F293A counted along it
Sequence of Substance-K receptor (Homo sapiens), P21452 [N110A] (P21452 whole entry N110A): as the sequence (P21452 whole entry Q166A) above, with N110A, A166Q counted along it

For the compound `CC(=O)N[C@@H]1[C@@H](O)[C@H](O)[C@@H](CO)O[C@H]1NC(=O)C[C@@H]1NC(=O)[C@H](CC(C)C)NC(=O)[C@@H]2CNC(=O)C[C@H](NC1=O)C(=O)N[C@@H](Cc1c[nH]c3ccccc13)C(=O)N[C@@H](Cc1ccccc1)C(=O)N2` (cyclo(D(NH(β-GlcNAc))DWF[Dap]L); lactam 2-5), the KD/Ki was found to be 3.5 nM in experiment [1]; 19 nM in [3]; 9.1 nM in experiment [5]; 0.44 nM in [6]; 4 nM in experiment [8]; 7.4 nM in experiment [9]. In addition, the KD/Ki in experiment [10] came out at 22.1 nM; in [11] it was 2.4 nM; in experiment [12], 16.3 nM; in experiment [13], 2.9 nM. Also, the UB entry in [2], in experiment [4] and in experiment [7] was “inactive” in each case.
